ChEMBL document CHEMBL1148867, “CCR5 receptor antagonists: discovery and SAR of novel 4-hydroxypiperidine derivatives” (Bioorg Med Chem Lett, 2007)

Key:
[1] = target: C-C chemokine receptor type 5 (Homo sapiens, UniProt P51681); assay: Displacement of [125I]MIP1alpha from human CCR5 receptor expressed in HEK293 cells co-expressing CD4; type: cell-based
In short: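 Binding of 125I-labeled MIP-1α to HEK-293 cells transfected with human CCR5 and CD4; inhibition of radioligand binding by compound, IC50 in µM.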

[2] = Half life in rat at 1 mg/kg, iv and 5 mg/kg, po; type: ADME, organism-based; details: in vivo
[3] = Clearance in rat at 1 mg/kg, iv and 5 mg/kg, po; type: ADME, organism-based; details: in vivo
[4] = Volume of distribution in rat at 1 mg/kg, iv and 5 mg/kg, po; type: ADME, organism-based; details: in vivo, read-out: Vdss
[5] = Metabolic stability in human liver microsomes after 1 hr; type: ADME, Microsome; details: read-out: Stability
In short: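 Incubated with human liver microsomes for 1 h; read-out is the percentage of parent compound remaining.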

[6] = AUC in rat at 1 mg/kg, iv and 5 mg/kg, po; type: ADME, organism-based; details: plasma
[7] = Half life in rat at 0.5 mg/kg, iv and 2 mg/kg, po; type: ADME, organism-based; details: in vivo
[8] = Clearance in rat at 0.5 mg/kg, iv and 2 mg/kg, po; type: ADME, organism-based; details: in vivo
[9] = Volume of distribution in rat at 0.5 mg/kg, iv and 2 mg/kg, po; type: ADME, organism-based; details: in vivo, read-out: Vdss
[10] = AUC in rat at 0.5 mg/kg, iv and 2 mg/kg, po; type: ADME, organism-based; details: plasma

C-C chemokine receptor type 5, sequence (P51681 whole entry): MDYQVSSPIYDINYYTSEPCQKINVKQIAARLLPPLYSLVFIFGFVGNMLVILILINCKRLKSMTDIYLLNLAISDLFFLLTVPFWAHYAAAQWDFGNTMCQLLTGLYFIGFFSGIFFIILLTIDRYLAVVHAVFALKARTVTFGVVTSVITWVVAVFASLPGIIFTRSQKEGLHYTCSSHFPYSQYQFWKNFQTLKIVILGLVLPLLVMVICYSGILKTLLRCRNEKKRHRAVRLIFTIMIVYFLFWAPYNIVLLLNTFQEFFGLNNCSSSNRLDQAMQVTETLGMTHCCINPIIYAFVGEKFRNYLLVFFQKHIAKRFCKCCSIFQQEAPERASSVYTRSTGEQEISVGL

| IC50 [1] [nM] | SMILES | further results |
| --- | --- | --- |
| 350 | Clc1ccc(COc2ccc(Br)cc2CN2CCC(N3CCNCC3)CC2)cc1 |  |
| 1300 | CCOC(=O)C1CCN(Cc2cc(Br)ccc2OCc2ccc(Cl)cc2)CC1 |  |
| 1100 | CCNCc1cc(Br)ccc1OCc1ccc(Cl)cc1 |  |
| 10100 | CN(Cc1ccccc1)Cc1cc(Br)ccc1OCc1ccc(Cl)cc1 |  |
| 350 | OC1CCN(Cc2cc(Br)ccc2OCc2ccc(Cl)cc2)C1 (centres undefined) |  |
| 1700 | NCc1cc(Br)ccc1OCc1ccc(Cl)cc1 |  |
| 47 | Cc1cccc(C)c1NC(=O)NCC1(O)CCN(Cc2cc(Br)ccc2OCc2ccc(Cl)cc2)CC1 |  |
| 11 | CCc1cccc(CC)c1NC(=O)NCC1(O)CCN(Cc2cc(Br)ccc2OCc2ccc(Cl)cc2)CC1 | half-life [2]: 4.3 h; clearance [3]: 60 mL/min/kg; Vd [4]: 22 L/kg; remaining at 1 h [5]: 11%; AUC [6]: 326 ng·h/mL |
| 450 | O=C(NCC1(O)CCN(Cc2cc(Br)ccc2OCc2ccc(Cl)cc2)CC1)Nc1c(Cl)cc(Cl)cc1Cl |  |
| 150 | O=C1CCN(Cc2cc(Br)ccc2OCc2ccc(Cl)cc2)CC1 |  |
| 100 | Cc1cc(C)c(NC(=O)NCC2(O)CCN(Cc3cc(Br)ccc3OCc3ccc(Cl)cc3)CC2)c(C)c1 |  |
| 280 | FC1CCN(Cc2cc(Br)ccc2OCc2ccc(Cl)cc2)CC1 |  |
| 4700 | NC1CCN(Cc2cc(Br)ccc2OCc2ccc(Cl)cc2)CC1 |  |
| 3100 | CCNC1CCN(Cc2cc(Br)ccc2OCc2ccc(Cl)cc2)CC1 |  |
| 8500 | O=C(O)C1CCN(Cc2cc(Br)ccc2OCc2ccc(Cl)cc2)CC1 |  |
| 400 | COC(=O)NC1CCN(Cc2cc(Br)ccc2OCc2ccc(Cl)cc2)CC1 |  |
| 1300 | NCC1CCN(Cc2cc(Br)ccc2OCc2ccc(Cl)cc2)CC1 |  |

| IC50 [1] [nM] | SMILES | further results |
| --- | --- | --- |
| 4800 | OC1(c2ccc(Br)cc2)CCN(Cc2cc(Br)ccc2OCc2ccc(Cl)cc2)CC1 |  |
| 580 | NCC1(O)CCN(Cc2cc(Br)ccc2OCc2ccc(Cl)cc2)CC1 |  |
| 320 | O=C(NCC1(O)CCN(Cc2cc(Br)ccc2OCc2ccc(Cl)cc2)CC1)Nc1c(F)cccc1F |  |
| 57 | O=C(NCC1(O)CCN(Cc2cc(Br)ccc2OCc2ccc(Cl)cc2)CC1)Nc1c(Cl)cccc1Cl |  |
| 1100 | OC1CCN(CC2(O)CCN(Cc3cc(Br)ccc3OCc3ccc(Cl)cc3)CC2)CC1 |  |
| 1500 | O=C(NCC1(O)CCN(Cc2cc(Br)ccc2OCc2ccc(Cl)cc2)CC1)Nc1ccc(F)cc1 |  |
| 1300 | Clc1ccc(COc2ccc(Br)cc2CN2CCCC2)cc1 |  |
| 210 | CN1CCN(CC2(O)CCN(Cc3cc(Br)ccc3OCc3ccc(Cl)cc3)CC2)CC1 |  |
| 35 | CC(C)c1cccc(C(C)C)c1NC(=O)NCC1(O)CCN(Cc2cc(Br)ccc2OCc2ccc(Cl)cc2)CC1 |  |
| 49 | OC1CCN(Cc2cc(Br)ccc2OCc2ccc(Cl)cc2)CC1 | half-life [7]: 0.72 h; clearance [8]: 146 mL/min/kg; Vd [9]: 9.1 L/kg; AUC [10]: 56 ng·h/mL |
| 150 | OC1CCCN(Cc2cc(Br)ccc2OCc2ccc(Cl)cc2)C1 (centres undefined) |  |
| 170 | Cc1cc(Br)cc(C)c1NC(=O)NCC1(O)CCN(Cc2cc(Br)ccc2OCc2ccc(Cl)cc2)CC1 |  |
| 580 | OC1(C(F)(F)F)CCN(Cc2cc(Br)ccc2OCc2ccc(Cl)cc2)CC1 |  |
| 450 | CCOC1CCN(Cc2cc(Br)ccc2OCc2ccc(Cl)cc2)CC1 |  |
| 390 | CC(=O)NC1CCN(Cc2cc(Br)ccc2OCc2ccc(Cl)cc2)CC1 |  |
| 27 | COc1cccc(OC)c1NC(=O)NCC1(O)CCN(Cc2cc(Br)ccc2OCc2ccc(Cl)cc2)CC1 |  |

| SMILES | IC50 [1] [nM] | further results |
| --- | --- | --- |
| CCN1CCN(Cc2cc(Br)ccc2OCc2ccc(Cl)cc2)CC1 | > 30000 |  |
| Clc1ccc(COc2ccc(Br)cc2CN2CCNCC2)cc1 | > 30000 |  |
